Source: PubChem BioAssay (several laboratories)
Hits are enriched below; roughly 9.4% of the tested compounds scored in any of these assays.
CSC inhib: cancer stem cell viability inhibitors, primary screen, luminescence. 300,000 tested, 1.1% active. cancer stem cell-like cells viability. inhibition, % at 7.5 µM; in the data active = inhibition above about 75%; inconclusive = no clear call, values can overlap the other calls; tested in HMLE shEcad cells
L major viab: Leishmania major promastigote growth inhibition, primary screen; Leishmania major promastigotes, resazurin fluorescence viability; inhibition, % at 10 µM; 200,000 tested, 9% active; AID 1063, 2008; in the data active = inhibition above about 50%;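 also: promastigotes grown with compound for 44 hours at 28 °C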
SKKanGAS inh: S. pyogenes SKKanGAS growth inhibitors in kanamycin, primary screen, streptokinase expression inhibitor project, SKKanGAS strain, BacTiter-Glo luminescence; 6 h; inhibition, % at 7.5 µM; 300,000 tested, 1.3% active;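 active = mean replicate score, as percent of positive control median, at least 50; inconclusive = mean below 50 but one replicate at or above 50; inactive = mean and every replicate below 50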;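 also: strain carries kanamycin resistance gene driven by streptokinase promoter and grows in 40 µg/ml kanamycin; loss of luminescence reflects streptokinase promoter inhibition or plain growth inhibition; 0% = median of DMSO wells and 100% = positive control at its reference dose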
Beta cell apopt: inhibitors of cytokine-induced beta cell apoptosis, primary screen, luminescence. INS-1E cytokine-induced death, ATP luminescence, 48 h; percent of positive-control rescue, neutral wells zero. 300,000 tested, 0.8% active. protection from apoptosis, % (no concentration beside the values);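 active = Every replicate reaches about 75%, or at least half do and their mean reaches it too, limit read from the data; inconclusive = At least half of replicates reach the limit but their mean does not; inactive = Under half of replicates reach the limit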;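 also: 0% = cytokine-treated negative control wells and 100% = positive control rescue; higher means more ATP so stronger rescue from cytokine killing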
T cruzi repl: inhibitors of intracellular T. cruzi growth, primary screen, luminescence, NIH3T3 host cells; 300,000 tested, 1.4% active; T. cruzi beta-gal in NIH3T3, 90 h; AID 1885, 2009; inhibition, % (no concentration beside the values);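 active = mean inhibition across valid replicates above about 55%, limit read from the data; inconclusive = mean below that limit but half or more replicates reach it; inactive = mean below it, under half of replicates reach it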;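 also: signal also drops with host cell toxicity which is not excluded here; 0% = plate median of DMSO wells and 100% = zero luminescence signal; higher percent means less beta-gal luminescence so fewer parasites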
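Assay system: NIH/3T3 fibroblasts plus reporter T. cruzi. Amount: NIH/3T3 cells, 5,000 per well. Buffer or medium: DMEM, 2% fetal bovine serum. Doses: compound pinned at 50 nL/well, DMSO. Schedule: ≥90 h infection period, 3 h prior cell attachment. Signal: luminescent β-galactosidase signal after 60 min lysis. Read-out: parasite load inhibition, %.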
Mdm2 MdmX PPI: inhibitors of human Mdm2-MdmX association, primary screen, cell-based, luminescence, split luciferase, SaOS-2, uHTS. 330,000 tested, 3% active. SaOS-2 split-luciferase Mdm2/MdmX complementation. inhibition, % at 8 µM;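 active = inhibition of at least 50% at 8 µM in the primary screen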
Target sequence (O15151 whole entry, looked up): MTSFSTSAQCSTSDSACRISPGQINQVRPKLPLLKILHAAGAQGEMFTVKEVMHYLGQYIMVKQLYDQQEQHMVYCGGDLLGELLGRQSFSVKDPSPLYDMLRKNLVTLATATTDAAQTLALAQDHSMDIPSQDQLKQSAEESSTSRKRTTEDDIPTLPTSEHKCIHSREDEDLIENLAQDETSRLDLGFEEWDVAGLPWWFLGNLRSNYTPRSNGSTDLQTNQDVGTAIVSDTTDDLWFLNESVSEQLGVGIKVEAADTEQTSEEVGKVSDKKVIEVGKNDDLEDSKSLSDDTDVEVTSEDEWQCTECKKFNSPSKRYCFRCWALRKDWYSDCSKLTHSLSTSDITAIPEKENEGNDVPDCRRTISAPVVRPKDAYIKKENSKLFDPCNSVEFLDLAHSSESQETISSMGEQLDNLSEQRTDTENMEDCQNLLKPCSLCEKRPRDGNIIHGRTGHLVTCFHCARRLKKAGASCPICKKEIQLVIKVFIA
Target sequence (Q00987 whole entry, looked up): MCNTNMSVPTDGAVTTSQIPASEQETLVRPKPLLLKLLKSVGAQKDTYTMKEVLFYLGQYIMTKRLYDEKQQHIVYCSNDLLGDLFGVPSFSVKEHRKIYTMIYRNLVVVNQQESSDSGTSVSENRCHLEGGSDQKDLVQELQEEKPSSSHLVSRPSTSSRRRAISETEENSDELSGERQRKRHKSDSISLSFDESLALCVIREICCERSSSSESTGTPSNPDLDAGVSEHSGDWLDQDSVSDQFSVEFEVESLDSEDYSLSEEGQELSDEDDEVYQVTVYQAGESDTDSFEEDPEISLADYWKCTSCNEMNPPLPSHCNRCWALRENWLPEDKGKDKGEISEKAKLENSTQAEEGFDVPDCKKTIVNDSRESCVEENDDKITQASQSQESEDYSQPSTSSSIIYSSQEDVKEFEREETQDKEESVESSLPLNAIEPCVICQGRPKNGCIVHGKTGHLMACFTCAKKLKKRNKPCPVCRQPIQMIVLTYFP
Mdm2 MdmX conf: Mdm2-MdmX complex disruptors, retested hits, confirmation, luminescence, single concentration. shares compounds with Mdm2 MdmX PPI. Mdm2-MdmX binding, luminescent assay. inhibition, % at 8 µM. 10,000 tested, 55% active. AID 489028, 2010; in the data active = inhibition above about 40%
FLuc counter: full-length luciferase signal inhibition, confirmation, counter-screen for Mdm2/MdmX interaction inhibitor project, cell-based, single concentration, SaOS-2; shares compounds with Mdm2 MdmX PPI; SaOS-2 full-length luciferase counterscreen, luminescence; inhibition, % at 8 µM; 6,200 tested, 77% active; AID 504607, 2011;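 active = mean inhibition at 8 µM reaching about 37%, which flags the compound as non-specific, limit read from the data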;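 also: p53-null SaOS-2 cells with luciferase driven by a doxycycline-inducible promoter; compound on cells about two nights before reading with doxycycline added after day one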
* hit, by the source's call.

What do the screens show for `O=C(N/N=C/c1ccccc1)c1[nH]c2ccc(Br)cc2c1-c1ccccc1`?
CSC inhib: 46; L major viab: -2; SKKanGAS inh: -2; Beta cell apopt: 10; T cruzi repl: -8; Mdm2 MdmX PPI: 63*; Mdm2 MdmX conf: 67*; FLuc counter: 83*

Results for C/C(=N\NC(=O)c1cccc(Br)c1)c1cccnc1 ?
CSC inhib: 1; SKKanGAS inh: 9; Beta cell apopt: -1; T cruzi repl: 0; Mdm2 MdmX PPI: 17

How did O=C(Nc1cccc(Cl)c1)C1CCN(C(=O)c2cccs2)CC1 do in these assays?
CSC inhib: -5; SKKanGAS inh: 0; Beta cell apopt: 6; T cruzi repl: 3; Mdm2 MdmX PPI: 10

How did CCCn1c(SCc2nc(-c3cccs3)no2)nnc1-c1ccncc1 do in these assays?
CSC inhib: -8; L major viab: -5; SKKanGAS inh: -5; Beta cell apopt: -2; T cruzi repl: 7; Mdm2 MdmX PPI: 8

How did O=C(Nc1ccc(OCC(F)(F)C(F)F)c(C(F)(F)F)c1)c1ccc(Cl)cc1 do in these assays?
CSC inhib: inconclusive; L major viab: 11; SKKanGAS inh: 92*; Beta cell apopt: 79*; T cruzi repl: 48; Mdm2 MdmX PPI: 92*; Mdm2 MdmX conf: 85*; FLuc counter: 34

Results for COc1ccc(N=C2CC(C)(C)CC(=O)/C2=C(/O)c2ccccc2)cc1 ?
CSC inhib: -3; L major viab: 13; SKKanGAS inh: -13; Beta cell apopt: -4; T cruzi repl: -14; Mdm2 MdmX PPI: 5

Results for COc1cc(C#Cc2c(-c3cncn3C)n(C)c3ccc(-c4cnc(N5CCOCC5)nc4)cc23)cc(OC)c1 ?
Beta cell apopt: 15; Mdm2 MdmX PPI: 81*; Mdm2 MdmX conf: 14

How did CCOC(=O)c1cc(-c2ccccc2C)nn1CC1CC(c2ccc(OC)cc2)=NO1 (stereo not given) do in these assays?
CSC inhib: 27; Beta cell apopt: 4; Mdm2 MdmX PPI: 5

How did COC(=O)C1=C(C)N(Cc2ccccc2)C(=NCCN2CCOCC2)N[C@H]1CCc1ccccc1 do in these assays?
CSC inhib: -10; Beta cell apopt: 2; Mdm2 MdmX PPI: 31

How did CC1(C)CC(NC(=O)c2ccccc2)CC(C)(C)N1 do in these assays?
CSC inhib: -11; SKKanGAS inh: -2; Beta cell apopt: -9; T cruzi repl: -1; Mdm2 MdmX PPI: 10

What do the screens show for `COc1cccc2sc(N(CCCN(C)C)C(=O)c3ccc(S(=O)(=O)N4CCCc5ccccc54)cc3)nc12`?
CSC inhib: 23; SKKanGAS inh: 1; Beta cell apopt: 9; T cruzi repl: 17; Mdm2 MdmX PPI: 80*; Mdm2 MdmX conf: 28

What do the screens show for `CCN(CC)S(=O)(=O)c1ccc(N2CCc3cc(OC)c(OC)cc3C2)nc1`?
SKKanGAS inh: -1; Beta cell apopt: 2; T cruzi repl: 17; Mdm2 MdmX PPI: 19

What do the screens show for `CCOC(=O)C1=C(C)Nc2nc3ccccc3n2C1c1ccccc1` (stereo not given)?
CSC inhib: 23; L major viab: -3; SKKanGAS inh: 9; Beta cell apopt: -3; T cruzi repl: 14; Mdm2 MdmX PPI: 54*; Mdm2 MdmX conf: 8

What do the screens show for `Cn1c2ccccc2c(=O)c2c(=O)n(C3CCCCC3)c(-c3cccs3)nc21`?
CSC inhib: 50; L major viab: 40; SKKanGAS inh: 60*; Beta cell apopt: 42; T cruzi repl: inconclusive; Mdm2 MdmX PPI: 59*; Mdm2 MdmX conf: 69*; FLuc counter: 63*

How did CCN(CC)C(=S)SCC(=O)Nc1ncc2c(n1)CCCC2=O do in these assays?
CSC inhib: -6; SKKanGAS inh: 2; Beta cell apopt: -3; T cruzi repl: 6; Mdm2 MdmX PPI: 8

How did Oc1ccc(/C=N/Nc2nc(-c3ccc(Cl)cc3)cc(C(F)(F)F)n2)cc1 do in these assays?
CSC inhib: 85*; L major viab: 2; SKKanGAS inh: inconclusive; Beta cell apopt: -3; T cruzi repl: 16; Mdm2 MdmX PPI: 57*; Mdm2 MdmX conf: 22

How did COc1ccc(OC)c(C2C(C(=O)c3ccccc3)=C(C)Nc3nc4ccccc4n32)c1 (stereo not given) do in these assays?
CSC inhib: 4; L major viab: 79*; SKKanGAS inh: 76*; T cruzi repl: 69*; Mdm2 MdmX PPI: 98*; Mdm2 MdmX conf: 76*; FLuc counter: 80*

What do the screens show for `O=C(Nc1ccc2oc(-c3ccc4ccccc4c3)nc2c1)c1ccc2c(c1)OCCO2`?
CSC inhib: 22; L major viab: -2; SKKanGAS inh: 21; Beta cell apopt: 49; T cruzi repl: 19; Mdm2 MdmX PPI: 80*; Mdm2 MdmX conf: -2

Results for CCC(C)[C@H](N)c1cn([C@@H](CCCCN)C(=O)N2CCNCC2)nn1 (stereo not given in full) ?
CSC inhib: -5; L major viab: -4; SKKanGAS inh: 2; Beta cell apopt: 3; T cruzi repl: -6; Mdm2 MdmX PPI: -8

What do the screens show for `Cc1ccc(C(=O)c2oc3ccc(Cl)cc3c2NC(=O)CN2CCN(C)CC2)cc1`?
CSC inhib: 38; SKKanGAS inh: 16; Beta cell apopt: 23; T cruzi repl: 30; Mdm2 MdmX PPI: 82*; Mdm2 MdmX conf: 34; FLuc counter: 68*

How did COc1cc(C2=NOC(C(=O)NCc3ccc(F)cc3)C2)cc(OC)c1OC (stereo not given) do in these assays?
L major viab: -2; SKKanGAS inh: -2; Beta cell apopt: 22; T cruzi repl: -5; Mdm2 MdmX PPI: 61*; Mdm2 MdmX conf: 58*; FLuc counter: 83*

How did O=C(N[C@@H](Cc1ccccc1)C(=O)CCl)OCc1ccccc1 do in these assays?
CSC inhib: 42; Beta cell apopt: -14; Mdm2 MdmX PPI: 96*; Mdm2 MdmX conf: 85*; FLuc counter: 20

Results for CN(C)S(=O)(=O)c1ccc(N2CCCC2)c(C(=O)Nc2nc(-c3cc(F)ccc3F)cs2)c1 ?
CSC inhib: 23; L major viab: 84*; SKKanGAS inh: -8; Beta cell apopt: -1; T cruzi repl: 23; Mdm2 MdmX PPI: 55*; Mdm2 MdmX conf: 47*; FLuc counter: 48*

What do the screens show for `O=c1[nH]c(=O)n(Cc2ccco2)c2c1C(C(F)(F)F)(C(F)(F)F)N=C(CCC1CCCCC1)N2`?
CSC inhib: 23; L major viab: 3; SKKanGAS inh: 4; T cruzi repl: 11; Mdm2 MdmX PPI: 62*; Mdm2 MdmX conf: 88*; FLuc counter: 40*
